Measurements from ChEMBL document CHEMBL1149329, “Synthesis and biological activity of sulfonamide derivatives of epipodophyllotoxin” (J Med Chem, 2004).
Where “and” joins values, the source holds several entries; their conditions need not be identical. Equal values may be shown once.

Assays:
[1] = target: DNA topoisomerase II (Homo sapiens) (UniProt P11388+Q02880); assay: Inhibition of human DNA Topoisomerase II mediated DNA cleavage through the stabilization of transient DAN/topoisomerase II cleavage complex; type: protein assay
Procedure, shortened: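 Supercoiled pBS DNA (0.1 μg) preincubated 15 min at 30 °C with drug at 50 μM in 50 mM Tris-HCl pH 7.5, 1 mM ATP, 120 mM KCl, 10 mM MgCl2, 0.5 mM DTT, 0.1 mM EDTA, BSA. Two units human topo II added, 30 min at 30 °C. SDS/proteinase K digestion 30 min at 55 °C. 1% agarose gel with ethidium bromide; linear DNA percentage read, mean of three independent experiments.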

L1210 [2] = assay: Percent of L1210 cells in the G2+M phase of the cell cycle at a compound concentration of 2.5 uM; type: functional, Mus musculus
Procedure, shortened: (§1)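 L1210 cells (2.5 × 10⁵ cells/mL) were incubated for 21 h with compound at the stated concentration. Flow cytometry was run on 10⁴ cells per sample, and the percentage of cells in G2+M was recorded.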

L1210 [3] = assay: Inhibitory concentration required to reduce 50 percent L1210 cell growth; type: functional, cell-based; conditions: Mus musculus
Procedure, shortened: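 L1210 cells were grown in RPMI 1640 with 10% fetal calf serum, 2 mM glutamine, antibiotics and 10 mM HEPES (pH 7.4). Cells were exposed to compound for 48 h. MTT was then added for 4 h at 37 °C, and formazan was dissolved in DMSO and read at 540 nm. IC50 is the concentration reducing OD by 50%, from linear regression on the linear part of the curve. Triplicate.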

P388 [4] = assay: Evaluated for long-term survivors scored at day 60; 0/6; type: functional, Mus musculus
P388 [5] = assay: Antitumor activity against P388 leukemia at dose range of 3.12-50 mg/kg on day 1, activity expressed as maximum tolerated dose; type: functional, Mus musculus
P388 [6] = assay: Median survival time of treated animals/median survival time of control animals; type: functional, Mus musculus
L1210 [7] = assay: Percent of L1210 cells in the G2+M phase of the cell cycle at a compound concentration of 0.5 uM; type: functional, Mus musculus; procedure, shortened: as §1
A549 [8] = assay: Antitumor activity against A549 non small cell carcinoma at dose range of 3.12-12.5 mg/kg on day 14, 21, 28; activity expressed as maximum tolerated dose; type: functional, Homo sapiens
Procedure, shortened: (§2)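 A549 human lung tumour cells were implanted orthotopically, 10⁶ cells through the chest wall into the left pleural space of anaesthetised BALB/C nude mice. Once tumours were established, drug was given iv on days 14, 21 and 28 after tumour cell injection. The endpoint was life span, expressed as T/C (%) = median survival time of treated/control × 100. MTD was the dose causing no toxic death and/or no weight loss >20%.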

L1210 [9] = assay: Percent of L1210 cells in the G2+M phase of the cell cycle at a compound concentration of 0.25 uM; type: functional, Mus musculus; procedure, shortened: as §1
P388 [10] = assay: Antitumor activity against P388 leukemia at dose range of 1.56-25 mg/kg on day 1, activity expressed as maximum tolerated dose; type: functional, Mus musculus
A549 [11] = assay: Antitumor activity against A549 non small cell carcinoma at dose range of 1.56-6.25 mg/kg on day 14, 21, 28; activity expressed as maximum tolerated dose; type: functional, Homo sapiens; procedure, shortened: as §2
L1210 [12] = assay: Percent of L1210 cells in the G2+M phase of the cell cycle at a compound concentration of 0.1 uM; type: functional, Mus musculus; procedure, shortened: as §1
[13] = Median survival time of treated animals/median survival time of control animals; ranges from 126-159; type: functional; procedure, shortened: as §2
L1210 [14] = assay: Percent of L1210 cells in the G2+M phase of the cell cycle at a compound concentration of 1 uM; type: functional, Mus musculus; procedure, shortened: as §1
L1210 [15] = assay: Percent of L1210 cells in the G2+M phase of the cell cycle at a compound concentration of 0.2 uM; type: functional, Mus musculus; procedure, shortened: as §1
A549 [16] = assay: Antitumor activity against A549 non small cell carcinoma at dose range of 6.25-25 mg/kg on day 14, 21, 28; activity expressed as maximum tolerated dose; type: functional, Homo sapiens; procedure, shortened: as §2
P388 [17] = assay: Antitumor activity against P388 leukemia at dose range of 12.5-200 mg/kg on day 1, activity expressed as maximum tolerated dose; type: functional, Mus musculus
A549 [18] = assay: Antitumor activity against A549 non small cell carcinoma at dose range of 25-100 mg/kg on day 14, 21, 28; activity expressed as maximum tolerated dose; type: functional, Homo sapiens; procedure, shortened: as §2

Row | Compound | Activity [1] | IC50 (L1210 [3]) [nM] | LTS (P388 [4]) | T/C (P388 [6]) | further results
1 | CCCCN(CCCC)S(=O)(=O)N[C@@H]1c2cc3c(cc2[C@@H](c2cc(OC)c(O)c(OC)c2)[C@H]2C(=O)OC[C@@H]21)OCO3 | 0 | 510 | – | – | Effect (L1210 [2]): 60%
2 | COc1cc([C@@H]2c3cc4c(cc3[C@@H](NS(=O)(=O)c3cccs3)[C@H]3COC(=O)[C@H]23)OCO4)cc(OC)c1O | 9 | 170 | 0 | 102% | MTD (P388 [5]): 12.5; Effect (L1210 [7]): 71%
3 | CCN(CC)S(=O)(=O)N[C@@H]1c2cc3c(cc2[C@@H](c2cc(OC)c(O)c(OC)c2)[C@H]2C(=O)OC[C@@H]21)OCO3 | 24 | 83 | 0 | 106% and 120% | MTD (A549 [8]): 6.25; Effect (L1210 [9]): 86%; MTD (P388 [10]): 25
4 | COc1cc([C@@H]2c3cc4c(cc3[C@@H](NS(=O)(=O)c3ccc(S(C)(=O)=O)cc3)[C@H]3COC(=O)[C@H]23)OCO4)cc(OC)c1O | 10 | 550 | – | – | Effect (L1210 [2]): 75%
5 | COc1cc([C@@H]2c3cc4c(cc3[C@@H](NS(=O)(=O)N3CCN(C)CC3)[C@H]3COC(=O)[C@H]23)OCO4)cc(OC)c1O | 45 | 48 | 0 | 229% | MTD (A549 [11]): 6.25; Effect (L1210 [12]): 84%; MTD (P388 [10]): 12.5; T/C [13]: 159%
6 | CCCCCCCCS(=O)(=O)N[C@@H]1c2cc3c(cc2[C@@H](c2cc(OC)c(O)c(OC)c2)[C@H]2C(=O)OC[C@@H]21)OCO3 | 35 | 250 | – | – | Effect (L1210 [14]): 76%
7 | COc1cc([C@@H]2c3cc4c(cc3[C@@H](NS(=O)(=O)c3ccc(N)cc3)[C@H]3COC(=O)[C@H]23)OCO4)cc(OC)c1O | 0 | 340 | – | – | Effect (L1210 [15]): 75%
8 | COc1cc([C@@H]2c3cc4c(cc3[C@@H](NS(=O)(=O)N(C)C)[C@H]3COC(=O)[C@H]23)OCO4)cc(OC)c1O | 44 | 37 | 0 | 192% and 133% | MTD (A549 [16]): 6.25; Effect (L1210 [9]): 66%; MTD (P388 [17]): 100
9 | COc1cc([C@@H]2c3cc4c(cc3[C@@H](NS(=O)(=O)N3CCCCC3)[C@H]3COC(=O)[C@H]23)OCO4)cc(OC)c1O | 34 | 120 | 0 | 121% | MTD (P388 [17]): 200; Effect (L1210 [7]): 77%
10 | COc1cc([C@@H]2c3cc4c(cc3[C@@H](NS(=O)(=O)N3CCOCC3)[C@H]3COC(=O)[C@H]23)OCO4)cc(OC)c1O | 31 | 100 | 0 | 235% and 155% | MTD (A549 [18]): 50; Effect (L1210 [9]): 76%; MTD (P388 [17]): 200
11 | COc1cc([C@@H]2c3cc4c(cc3[C@@H](N)[C@H]3COC(=O)[C@H]23)OCO4)cc(OC)c1O | 0 | 630 | – | – | Effect (L1210 [2]): 57%
